Measured values published in ChEMBL document CHEMBL1131617 (J Med Chem, 1998).

Key:
[1] = target: Mu-type opioid receptor (Rattus norvegicus, UniProt P33535); experiment: Relative affinity against Opioid receptor mu 1 in thalamus using [3H]DAMGO as radioligand; type: tissue-based
How it was run: (§1)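 Radioligand competition binding was run per earlier published conditions. Inhibition was screened at 100 nM and 10 µM. Incubated tubes were filtered through glass-fibre filters on a vacuum manifold. Nonspecific binding was counts bound in the presence of a saturating concentration of an established competing ligand. Reference drugs were run in parallel as positive controls.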

[2] = target: D(1A) dopamine receptor (Rattus norvegicus, UniProt P18901); experiment: Relative affinity for Dopamine receptor D1 in striatum using [3H]SCH-23390; type: tissue-based; how it was run: as §1
[3] = target: Sodium-dependent dopamine transporter (Rattus norvegicus, UniProt P23977); experiment: relative affinity against dopamine transporter using WIN-35428 as radioligand; how it was run: as §1
[4] = target: Kappa-type opioid receptor (Rattus norvegicus, UniProt P34975); experiment: relative affinity against Opioid receptor kappa 1 in insular Ctx using [3H]U-69593 as radioligand
[5] = target: Sodium-dependent serotonin transporter (Rattus norvegicus, UniProt P31652); experiment: relative affinity against serotonin transporter using RTI-55 as radioligand; how it was run: as §1
[6] = target: D(3) dopamine receptor (Rattus norvegicus, UniProt P19020); experiment: relative affinity against Dopamine receptor D3 in ventral striatum using [3H](+)-7-OH-DPAT as radioligand; type: tissue-based; how it was run: as §1
[7] = target: Glutamate NMDA receptor; experiment: relative affinity against N-methyl-D-aspartate glutamate receptor in caudate using [3H](+)-MK-801 as radioligand; type: protein-complex assay
How it was run: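 Tubes incubated under the specified conditions, then filtered on glass-fibre filters and counted. Nonspecific binding taken as cpm bound with a saturating concentration of an established competing ligand. Reference drugs run in parallel as positive controls.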

[8] = target: D(2) dopamine receptor (Rattus norvegicus, UniProt P61169); experiment: relative affinity against Dopamine receptor D2 in striatum using [3H]YM-09151-2 as radioligand; type: tissue-based; how it was run: as §1
Chain of D(2) dopamine receptor (P61169 whole entry): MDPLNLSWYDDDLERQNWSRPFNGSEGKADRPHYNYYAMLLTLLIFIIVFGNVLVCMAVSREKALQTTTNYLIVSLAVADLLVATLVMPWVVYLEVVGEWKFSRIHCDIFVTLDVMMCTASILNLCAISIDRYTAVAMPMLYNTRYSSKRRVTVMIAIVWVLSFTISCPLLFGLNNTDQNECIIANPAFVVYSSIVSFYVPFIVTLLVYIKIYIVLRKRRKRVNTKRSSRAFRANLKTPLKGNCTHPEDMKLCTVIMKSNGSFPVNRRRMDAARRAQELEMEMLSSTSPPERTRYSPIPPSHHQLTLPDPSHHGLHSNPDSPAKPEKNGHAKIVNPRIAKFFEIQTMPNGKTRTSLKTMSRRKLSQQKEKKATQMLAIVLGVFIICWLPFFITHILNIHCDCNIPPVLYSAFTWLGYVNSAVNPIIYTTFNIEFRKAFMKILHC

Chain of Sodium-dependent dopamine transporter (P23977 whole entry): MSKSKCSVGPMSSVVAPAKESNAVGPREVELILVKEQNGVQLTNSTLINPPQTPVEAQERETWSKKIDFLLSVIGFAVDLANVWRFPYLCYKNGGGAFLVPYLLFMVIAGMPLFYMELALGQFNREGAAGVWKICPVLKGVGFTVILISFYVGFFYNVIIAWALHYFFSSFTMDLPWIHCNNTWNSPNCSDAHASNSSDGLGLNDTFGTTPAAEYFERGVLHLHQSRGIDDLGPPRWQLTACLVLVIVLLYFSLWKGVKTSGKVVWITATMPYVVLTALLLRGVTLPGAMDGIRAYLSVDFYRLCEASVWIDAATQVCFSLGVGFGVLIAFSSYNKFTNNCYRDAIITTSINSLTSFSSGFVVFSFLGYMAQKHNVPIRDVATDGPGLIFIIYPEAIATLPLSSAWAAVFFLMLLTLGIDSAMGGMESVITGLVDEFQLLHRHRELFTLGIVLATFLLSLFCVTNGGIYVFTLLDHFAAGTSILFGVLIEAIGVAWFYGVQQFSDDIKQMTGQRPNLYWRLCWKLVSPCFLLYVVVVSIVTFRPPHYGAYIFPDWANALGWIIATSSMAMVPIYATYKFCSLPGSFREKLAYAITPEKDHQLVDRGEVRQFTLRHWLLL
Chain of Sodium-dependent serotonin transporter (P31652 whole entry): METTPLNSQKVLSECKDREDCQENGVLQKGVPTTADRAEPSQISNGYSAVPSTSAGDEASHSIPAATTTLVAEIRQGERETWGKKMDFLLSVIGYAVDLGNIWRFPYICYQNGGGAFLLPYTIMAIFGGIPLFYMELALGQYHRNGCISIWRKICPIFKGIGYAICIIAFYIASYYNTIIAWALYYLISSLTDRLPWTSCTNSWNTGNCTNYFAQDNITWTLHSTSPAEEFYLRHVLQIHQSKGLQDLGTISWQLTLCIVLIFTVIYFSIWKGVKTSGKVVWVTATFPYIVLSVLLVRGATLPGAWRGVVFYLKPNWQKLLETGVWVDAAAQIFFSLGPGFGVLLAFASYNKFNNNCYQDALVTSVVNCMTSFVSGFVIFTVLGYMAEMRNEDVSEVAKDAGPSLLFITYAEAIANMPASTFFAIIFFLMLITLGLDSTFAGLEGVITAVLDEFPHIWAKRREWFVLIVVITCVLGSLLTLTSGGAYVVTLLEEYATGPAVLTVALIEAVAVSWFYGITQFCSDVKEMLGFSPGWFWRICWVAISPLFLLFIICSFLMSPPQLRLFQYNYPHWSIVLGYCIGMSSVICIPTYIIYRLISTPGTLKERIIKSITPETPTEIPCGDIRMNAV
Chain of Mu-type opioid receptor (P33535 whole entry): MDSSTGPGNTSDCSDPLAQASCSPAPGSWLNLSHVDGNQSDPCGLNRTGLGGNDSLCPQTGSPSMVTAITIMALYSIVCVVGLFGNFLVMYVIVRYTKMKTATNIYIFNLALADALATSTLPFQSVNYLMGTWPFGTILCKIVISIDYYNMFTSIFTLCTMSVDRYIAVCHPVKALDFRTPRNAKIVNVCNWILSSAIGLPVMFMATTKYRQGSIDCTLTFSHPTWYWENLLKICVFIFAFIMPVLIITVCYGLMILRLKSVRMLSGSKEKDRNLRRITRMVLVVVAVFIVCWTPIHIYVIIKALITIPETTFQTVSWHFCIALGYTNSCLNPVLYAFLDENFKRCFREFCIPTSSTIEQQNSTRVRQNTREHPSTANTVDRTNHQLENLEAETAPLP
Chain of D(1A) dopamine receptor (P18901 whole entry): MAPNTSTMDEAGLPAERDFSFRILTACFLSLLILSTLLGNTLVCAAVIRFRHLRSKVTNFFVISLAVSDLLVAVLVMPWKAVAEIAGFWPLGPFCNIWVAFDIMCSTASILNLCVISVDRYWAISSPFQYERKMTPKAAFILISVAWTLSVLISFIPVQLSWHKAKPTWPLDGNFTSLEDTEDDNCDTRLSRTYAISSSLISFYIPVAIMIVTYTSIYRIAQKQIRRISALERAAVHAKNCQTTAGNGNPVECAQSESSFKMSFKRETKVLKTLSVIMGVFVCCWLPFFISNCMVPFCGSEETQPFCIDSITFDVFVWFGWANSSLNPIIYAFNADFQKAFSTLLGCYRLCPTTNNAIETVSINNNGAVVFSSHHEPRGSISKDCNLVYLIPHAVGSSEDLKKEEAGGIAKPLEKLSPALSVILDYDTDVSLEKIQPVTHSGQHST
Chain of Kappa-type opioid receptor (P34975 whole entry): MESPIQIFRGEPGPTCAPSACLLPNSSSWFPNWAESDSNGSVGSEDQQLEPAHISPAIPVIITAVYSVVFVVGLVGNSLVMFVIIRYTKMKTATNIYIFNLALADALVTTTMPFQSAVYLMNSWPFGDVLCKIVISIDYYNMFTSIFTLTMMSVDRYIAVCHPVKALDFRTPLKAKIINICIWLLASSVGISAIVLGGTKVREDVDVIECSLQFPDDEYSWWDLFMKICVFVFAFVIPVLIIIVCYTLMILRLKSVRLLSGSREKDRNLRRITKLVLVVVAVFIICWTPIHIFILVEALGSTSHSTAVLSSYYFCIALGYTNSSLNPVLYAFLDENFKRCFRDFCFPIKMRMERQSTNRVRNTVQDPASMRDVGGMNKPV
Chain of D(3) dopamine receptor (P19020 whole entry): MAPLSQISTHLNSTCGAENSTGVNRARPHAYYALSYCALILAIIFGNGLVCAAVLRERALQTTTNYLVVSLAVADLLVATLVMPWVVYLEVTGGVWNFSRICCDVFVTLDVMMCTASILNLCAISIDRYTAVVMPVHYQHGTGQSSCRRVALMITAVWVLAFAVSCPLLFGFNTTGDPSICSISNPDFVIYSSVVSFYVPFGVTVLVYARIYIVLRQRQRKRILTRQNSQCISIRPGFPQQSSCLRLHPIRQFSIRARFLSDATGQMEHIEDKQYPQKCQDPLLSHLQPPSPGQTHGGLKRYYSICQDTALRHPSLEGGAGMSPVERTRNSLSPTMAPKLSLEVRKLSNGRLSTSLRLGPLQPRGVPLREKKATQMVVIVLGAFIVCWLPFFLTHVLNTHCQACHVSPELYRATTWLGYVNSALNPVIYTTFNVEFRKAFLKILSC

SMILES | IC50 [1] [µM] | IC50 [2] [µM] | IC50 [3] [nM] | IC50 [4] [µM] | IC50 [5] [nM] | IC50 [6] [nM] | IC50 [7] [µM] | IC50 [8] [µM]
CCN1CCc2c(sc3ccccc23)C(c2cccc(Br)c2)C1 (stereo not drawn) | 5 | 5 | 210 | 12.5 | 4300 | 2000 | 46.6 | 3.5
CCN1CCc2c(sc3ccccc23)C(c2ccccc2)C1 (stereo not drawn) | 2.2 | 3 | 140 | 1.3 | 300 | 600 | 42 | 5
CN1CCc2c([nH]c3ccccc23)C(c2ccccc2)C1 (stereo not drawn) | 3.1 | 20 | 180 | 21.2 | 190 | 4200 | – | 27.2
CCN1CCc2c(sc3ccccc23)C(c2ccc(Cl)c(Cl)c2)C1 (stereo not drawn) | 54.5 | 70 | 250 | 15.9 | 1200 | 2000 | 81 | 5
CCN1CCc2c(sc3ccccc23)C(c2cccc([N+](=O)[O-])c2)C1 (stereo not drawn) | 3.1 | 5 | 250 | 16.2 | 1100 | 600 | 32 | 3.1
COc1cc2c(cc1OC)C(c1ccccc1)CN(C)CC2 (stereo not drawn) | – | 0.491 | – | – | – | – | – | –
CC[C@@H]1CC2C[C@@H]3c4[nH]c5ccc(O)cc5c4CCN(C2)C13 | 0.16 | > 10 | – | 4.24 | 40 | > 10000 | 31.4 | > 10
CC[C@H]1C[C@@H]2C[C@H]3c4[nH]c5ccc(OC)cc5c4CCN(C2)[C@@H]13 [IBOGAINE] | – | > 10 | 4110 | – | 590 | > 10000 | 5.2 | > 10
